Laboratory results published in ChEMBL document CHEMBL4689842, “EUbOPEN Chemogenomics Library wave 1” (2021).

Tested on: HEK-293T
Assay: Multiplex assay against HEK293T;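 as to Population Tubulin-Different-Phenotype (%): share of the cells with healthy nuclei that show this phenotype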
Assay type: toxicity, cell-based
Settings: human
In short: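 Hoechst33342, BioTracker Green Microtubule Cytoskeleton Dye, MitoTracker Red and Annexin V Alexa Fluor 680 were added to live cells at seeding, and imaging on a CQ1 microscope at 37°C and 5% CO2 followed compound addition. Gating by CellPathfinder machine learning separated cells into Hoechst high-intensity objects or normal cells, then normal cells into healthy, pyknosed or fragmented nuclei, then pyknosed cells into mitotic or apoptotic. Per cents of healthy-nucleus cells are reported for the tubulin, mitochondrial-mass and membrane-permeability phenotypes.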

[1] = 12 h, 0 µM, compound concentration 0 uM, replicate 1
[2] = 12 h, 0 µM, compound concentration 0 uM, replicate 2
[3] = 12 h, 1 µM, compound concentration 1 uM, replicate 1
[4] = 12 h, 1 µM, compound concentration 1 uM, replicate 2
[5] = 24 h, 0 µM, compound concentration 0 uM, replicate 1
[6] = 24 h, 0 µM, compound concentration 0 uM, replicate 2
[7] = 24 h, 1 µM, compound concentration 1 uM, replicate 1
[8] = 24 h, 1 µM, compound concentration 1 uM, replicate 2
[9] = 12 h, 10 µM, compound concentration 10 uM, replicate 1
[10] = 12 h, 10 µM, compound concentration 10 uM, replicate 2
[11] = 24 h, 10 µM, compound concentration 10 uM, replicate 1
[12] = 24 h, 10 µM, compound concentration 10 uM, replicate 2
[13] = 48 h, 1 µM, compound concentration 1 uM, replicate 1
[14] = 48 h, 1 µM, compound concentration 1 uM, replicate 2
[15] = 48 h, 10 µM, compound concentration 10 uM, replicate 1
[16] = 48 h, 10 µM, compound concentration 10 uM, replicate 2

## CCNc1cc(N[C@H]2CC[C@H](O)CC2)nc(Nc2ccc3c(ccn3Cc3ccccc3)c2)n1
[1]
  Population Apoptotic (%): 42%
  Population Fragmented Nuclei (%): 21%
  Population Healthy Nuclei (%): 10%
  Population Hoechst High Intensity Objects (%): 21%
  Population Membrane Permeable-Phenotype (%): 16%
  Population Mitochondria Different-Phenotype (%): 41%
  Population Mitotic Cells (%): 57%
  Population Normal (%): 78%
  Population Pyknosed Nuclei (%): 67%
  Population Tubulin-Different-Phenotype (%): 50%
  Total Cell Count: 667
[2]
  Population Apoptotic (%): 29%
  Population Fragmented Nuclei (%): 3%
  Population Healthy Nuclei (%): 38%
  Population Hoechst High Intensity Objects (%): 6%
  Population Membrane Permeable-Phenotype (%): 1%
  Population Mitochondria Different-Phenotype (%): 83%
  Population Mitotic Cells (%): 70%
  Population Normal (%): 93%
  Population Pyknosed Nuclei (%): 58%
  Population Tubulin-Different-Phenotype (%): 97%
  Total Cell Count: 1155
[3]
  Population Apoptotic (%): 23%
  Population Fragmented Nuclei (%): 12%
  Population Healthy Nuclei (%): 54%
  Population Hoechst High Intensity Objects (%): 10%
  Population Mitochondria Different-Phenotype (%): 27%
  Population Mitotic Cells (%): 76%
  Population Normal (%): 89%
  Population Pyknosed Nuclei (%): 32%
  Population Tubulin-Different-Phenotype (%): 46%
  Total Cell Count: 618
[4]
  Population Apoptotic (%): 7%
  Population Fragmented Nuclei (%): 3%
  Population Healthy Nuclei (%): 85%
  Population Hoechst High Intensity Objects (%): 2%
  Population Membrane Permeable-Phenotype (%): 10%
  Population Mitochondria Different-Phenotype (%): 33%
  Population Mitotic Cells (%): 92%
  Population Normal (%): 97%
  Population Pyknosed Nuclei (%): 11%
  Population Tubulin-Different-Phenotype (%): 80%
  Total Cell Count: 1484
[5]
  Population Apoptotic (%): 59%
  Population Fragmented Nuclei (%): 26%
  Population Healthy Nuclei (%): 10%
  Population Hoechst High Intensity Objects (%): 19%
  Population Membrane Permeable-Phenotype (%): 5%
  Population Mitochondria Different-Phenotype (%): 51%
  Population Mitotic Cells (%): 40%
  Population Normal (%): 80%
  Population Pyknosed Nuclei (%): 63%
  Population Tubulin-Different-Phenotype (%): 53%
  Total Cell Count: 694
[6]
  Population Apoptotic (%): 37%
  Population Fragmented Nuclei (%): 2%
  Population Healthy Nuclei (%): 30%
  Population Hoechst High Intensity Objects (%): 8%
  Population Membrane Permeable-Phenotype (%): 2%
  Population Mitochondria Different-Phenotype (%): 91%
  Population Mitotic Cells (%): 62%
  Population Normal (%): 91%
  Population Pyknosed Nuclei (%): 66%
  Population Tubulin-Different-Phenotype (%): 96%
  Total Cell Count: 1176
[7]
  Population Apoptotic (%): 20%
  Population Fragmented Nuclei (%): 9%
  Population Healthy Nuclei (%): 76%
  Population Hoechst High Intensity Objects (%): 7%
  Population Membrane Permeable-Phenotype (%): 8%
  Population Mitochondria Different-Phenotype (%): 18%
  Population Mitotic Cells (%): 79%
  Population Normal (%): 92%
  Population Pyknosed Nuclei (%): 13%
  Population Tubulin-Different-Phenotype (%): 54%
  Total Cell Count: 703
[8]
  Population Apoptotic (%): 9%
  Population Fragmented Nuclei (%): 11%
  Population Healthy Nuclei (%): 83%
  Population Hoechst High Intensity Objects (%): 2%
  Population Membrane Permeable-Phenotype (%): 12%
  Population Mitochondria Different-Phenotype (%): 14%
  Population Mitotic Cells (%): 90%
  Population Normal (%): 97%
  Population Pyknosed Nuclei (%): 4%
  Population Tubulin-Different-Phenotype (%): 75%
  Total Cell Count: 2335

## O=C(Nc1ccc(-c2ccnc(Nc3ccc(N4CCOCC4)cc3)n2)cc1)[C@@H]1CCCN1
[3]
  Population Apoptotic (%): 46%
  Population Fragmented Nuclei (%): 9%
  Population Healthy Nuclei (%): 34%
  Population Hoechst High Intensity Objects (%): 11%
  Population Membrane Permeable-Phenotype (%): 2%
  Population Mitochondria Different-Phenotype (%): 77%
  Population Mitotic Cells (%): 53%
  Population Normal (%): 88%
  Population Pyknosed Nuclei (%): 56%
  Population Tubulin-Different-Phenotype (%): 50%
  Total Cell Count: 289
[4]
  Population Apoptotic (%): 13%
  Population Fragmented Nuclei (%): 2%
  Population Healthy Nuclei (%): 45%
  Population Hoechst High Intensity Objects (%): 4%
  Population Membrane Permeable-Phenotype (%): 12%
  Population Mitochondria Different-Phenotype (%): 19%
  Population Mitotic Cells (%): 86%
  Population Normal (%): 95%
  Population Pyknosed Nuclei (%): 51%
  Population Tubulin-Different-Phenotype (%): 30%
  Total Cell Count: 246
[9]
  Population Apoptotic (%): 54%
  Population Fragmented Nuclei (%): 16%
  Population Healthy Nuclei (%): 17%
  Population Hoechst High Intensity Objects (%): 18%
  Population Membrane Permeable-Phenotype (%): 0%
  Population Mitochondria Different-Phenotype (%): 96%
  Population Mitotic Cells (%): 45%
  Population Normal (%): 81%
  Population Pyknosed Nuclei (%): 65%
  Population Tubulin-Different-Phenotype (%): 100%
  Total Cell Count: 232
[10]
  Population Apoptotic (%): 27%
  Population Fragmented Nuclei (%): 12%
  Population Healthy Nuclei (%): 15%
  Population Hoechst High Intensity Objects (%): 4%
  Population Membrane Permeable-Phenotype (%): 12%
  Population Mitochondria Different-Phenotype (%): 62%
  Population Mitotic Cells (%): 72%
  Population Normal (%): 95%
  Population Pyknosed Nuclei (%): 72%
  Population Tubulin-Different-Phenotype (%): 91%
  Total Cell Count: 163
[7]
  Population Apoptotic (%): 51%
  Population Fragmented Nuclei (%): 10%
  Population Healthy Nuclei (%): 52%
  Population Hoechst High Intensity Objects (%): 12%
  Population Membrane Permeable-Phenotype (%): 1%
  Population Mitochondria Different-Phenotype (%): 75%
  Population Mitotic Cells (%): 48%
  Population Normal (%): 87%
  Population Pyknosed Nuclei (%): 36%
  Population Tubulin-Different-Phenotype (%): 51%
  Total Cell Count: 337
[8]
  Population Apoptotic (%): 17%
  Population Fragmented Nuclei (%): 3%
  Population Healthy Nuclei (%): 63%
  Population Hoechst High Intensity Objects (%): 3%
  Population Membrane Permeable-Phenotype (%): 6%
  Population Mitochondria Different-Phenotype (%): 21%
  Population Mitotic Cells (%): 82%
  Population Normal (%): 96%
  Population Pyknosed Nuclei (%): 32%
  Population Tubulin-Different-Phenotype (%): 46%
  Total Cell Count: 303
[11]
  Population Apoptotic (%): 57%
  Population Fragmented Nuclei (%): 18%
  Population Healthy Nuclei (%): 24%
  Population Hoechst High Intensity Objects (%): 12%
  Population Membrane Permeable-Phenotype (%): 1%
  Population Mitochondria Different-Phenotype (%): 98%
  Population Mitotic Cells (%): 42%
  Population Normal (%): 87%
  Population Pyknosed Nuclei (%): 56%
  Population Tubulin-Different-Phenotype (%): 98%
  Total Cell Count: 242
[12]
  Population Apoptotic (%): 32%
  Population Fragmented Nuclei (%): 7%
  Population Healthy Nuclei (%): 38%
  Population Hoechst High Intensity Objects (%): 4%
  Population Membrane Permeable-Phenotype (%): 7%
  Population Mitochondria Different-Phenotype (%): 56%
  Population Mitotic Cells (%): 67%
  Population Normal (%): 95%
  Population Pyknosed Nuclei (%): 53%
  Population Tubulin-Different-Phenotype (%): 88%
  Total Cell Count: 186
[13]
  Population Apoptotic (%): 48%
  Population Fragmented Nuclei (%): 10%
  Population Healthy Nuclei (%): 71%
  Population Hoechst High Intensity Objects (%): 7%
  Population Membrane Permeable-Phenotype (%): 3%
  Population Mitochondria Different-Phenotype (%): 31%
  Population Mitotic Cells (%): 51%
  Population Normal (%): 92%
  Population Pyknosed Nuclei (%): 17%
  Population Tubulin-Different-Phenotype (%): 33%
  Total Cell Count: 482
[14]
  Population Apoptotic (%): 10%
  Population Fragmented Nuclei (%): 4%
  Population Healthy Nuclei (%): 84%
  Population Hoechst High Intensity Objects (%): 3%
  Population Membrane Permeable-Phenotype (%): 4%
  Population Mitochondria Different-Phenotype (%): 6%
  Population Mitotic Cells (%): 90%
  Population Normal (%): 96%
  Population Pyknosed Nuclei (%): 10%
  Population Tubulin-Different-Phenotype (%): 25%
  Total Cell Count: 495
[15]
  Population Apoptotic (%): 49%
  Population Fragmented Nuclei (%): 22%
  Population Healthy Nuclei (%): 48%
  Population Hoechst High Intensity Objects (%): 8%
  Population Membrane Permeable-Phenotype (%): 4%
  Population Mitochondria Different-Phenotype (%): 84%
  Population Mitotic Cells (%): 50%
  Population Normal (%): 91%
  Population Pyknosed Nuclei (%): 29%
  Population Tubulin-Different-Phenotype (%): 95%
  Total Cell Count: 271
[16]
  Population Apoptotic (%): 36%
  Population Fragmented Nuclei (%): 10%
  Population Healthy Nuclei (%): 60%
  Population Hoechst High Intensity Objects (%): 5%
  Population Membrane Permeable-Phenotype (%): 10%
  Population Mitochondria Different-Phenotype (%): 38%
  Population Mitotic Cells (%): 63%
  Population Normal (%): 94%
  Population Tubulin-Different-Phenotype (%): 81%
  Total Cell Count: 246
